Data from ChEMBL document CHEMBL1126129, “Flavones. 3. Synthesis, biological activities, and conformational analysis of isoflavone derivatives and related compounds” (1992).
The source made the active and inactive calls. The rule behind the calls is not given here.

How the values were obtained:
Rattus norvegicus [1] = test: Antiinflammatory activity was measured as inhibition of carrageenan-induced paw edema in male rats at 4 mg/kg dose; assay type: functional
Summary of the method: (§1)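 Male Sprague-Dawley rats, housed 1 week, 160-200 g at test, groups of six. Dosed orally in 0.5% aqueous methocel 2 h before carrageenan challenge; controls got vehicle. Paw volume measured by mercury plethysmometer immediately and 3 h later. % inhibition = (Δcontrol − Δtest)/Δcontrol × 100, compared with control by analysis of variance. Usually one experiment per compound.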

Rattus norvegicus [2] = test: Antihypertensive activity was measured as decrease in systolic blood pressure in spontaneously hypertensive rats at 75 mg/kg, po 2 hours after dosing; NS denotes not significant; assay type: functional, organism-based; design: dose 75 mg/kg; settings: Artery
Summary of the method: (§2)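 Male spontaneously hypertensive rats (Wistar-Kyoto strain), five per dose group. Systolic arterial pressure measured by indirect tail cuff. Dosing was 75 mg/kg po, or 30 mg/kg iv for one analog. Percentage fall in systolic pressure recorded at stated hours after dosing. Significance vs control at p < 0.05; non-significant falls flagged.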

Rattus norvegicus [3] = test: Antihypertensive activity was measured as decrease in systolic blood pressure in spontaneously hypertensive rats at 75 mg/kg, po 24 hours after dosing; assay type: functional, Artery; summary of the method: as §2
Rattus norvegicus [4] = test: Antihypertensive activity was measured as decrease in systolic blood pressure in spontaneously hypertensive rats at 75 mg/kg, po 5 hours after dosing; assay type: functional, Artery; summary of the method: as §2
Rattus norvegicus [5] = test: Antihypertensive activity was measured as decrease in systolic blood pressure in spontaneously hypertensive rats at 75 mg/kg, po 7.5 hours after dosing; assay type: functional, Artery; summary of the method: as §2
Rattus norvegicus [6] = test: In vivo inhibition of carrageenan-induced paw oedema in rats following 50 mg/kg administration.; assay type: functional; summary of the method: as §1
Rattus norvegicus [7] = test: Antihypertensive activity was measured as decrease in systolic blood pressure in spontaneously hypertensive rats at 75 mg/kg, po 24 hours after dosing; NS denotes not significant; assay type: functional, organism-based; design: dose 75 mg/kg; settings: Artery; summary of the method: as §2
Rattus norvegicus [8] = test: Antihypertensive activity was measured as decrease in systolic blood pressure in spontaneously hypertensive rats at 75 mg/kg, po 5 hours after dosing; NS denotes not significant; assay type: functional, organism-based; design: dose 75 mg/kg; settings: Artery; summary of the method: as §2
Rattus norvegicus [9] = test: Antihypertensive activity was measured as decrease in systolic blood pressure in spontaneously hypertensive rats at 75 mg/kg, po 7.5 hours after dosing; NS denotes not significant; assay type: functional, organism-based; design: dose 75 mg/kg; settings: Artery; summary of the method: as §2
Rattus norvegicus [10] = test: Antiinflammatory activity was measured as inhibition of carrageenan-induced paw edema in male rats at 25 mg/kg dose; assay type: functional; summary of the method: as §1
Rattus norvegicus [11] = test: Antihypertensive activity was measured as decrease in systolic blood pressure in spontaneously hypertensive rats at 75 mg/kg, po 2 hours after dosing; assay type: functional, Artery; summary of the method: as §2
Rattus norvegicus [12] = test: Antiinflammatory activity was measured as %inhibition of carrageenan-induced paw edema in male rats at 25 mg/kg dose; assay type: functional; summary of the method: as §1
Rattus norvegicus [13] = test: Antiinflammatory activity was measured as %inhibition of carrageenan-induced paw edema in male rats at 50 mg/kg dose; assay type: functional; summary of the method: as §1
Rattus norvegicus [14] = test: Antihypertensive activity was measured as decrease in systolic blood pressure in spontaneously hypertensive rats at 30 mg/kg, iv 2 hours after dosing; NS denotes not significant; assay type: functional, organism-based; design: dose 30 mg/kg; settings: Artery; summary of the method: as §2

## COc1ccc2c(c1)c(CC(=O)O)c(C)n2C(=O)c1ccc(Cl)cc1 [INDOMETHACIN]
Rattus norvegicus [1]
  Inhibition: 44.6%

## CC(C)NCC(O)COc1ccc2c(=O)c(-c3ccccc3)coc2c1 (stereo not drawn)
Rattus norvegicus [2]
  Decrease in SBP: inactive
Rattus norvegicus [3]
  Decrease in SBP: 21%
Rattus norvegicus [4]
  Decrease in SBP: 11%
Rattus norvegicus [5]
  Decrease in SBP: 14%
Rattus norvegicus [6]
  inhibition in vivo at 50 mg/kg: 33%

## Clc1cccc(Cl)c1NC1=NCCN1 [CLONIDINE]
Rattus norvegicus [4]
  Decrease in SBP: 15%

## O=c1c(-c2ccccc2)coc2cc(OCC(O)CNC3CCCCCCC3)ccc12 (stereo not drawn)
Rattus norvegicus [2]
  Decrease in SBP: inactive
Rattus norvegicus [7]
  Decrease in SBP: inactive
Rattus norvegicus [8]
  Decrease in SBP: inactive
Rattus norvegicus [9]
  Decrease in SBP: inactive
Rattus norvegicus [10]
  inhibition in vivo at 25 mg/kg: 41%
Rattus norvegicus [6]
  inhibition in vivo at 50 mg/kg: 21%

## CC(C)NCCCOc1ccc2c(=O)cc(-c3ccccc3)oc2c1
Rattus norvegicus [6]
  inhibition in vivo at 50 mg/kg: 41%

## CC(C)NCC(O)COc1ccc2c(=O)c(-c3ccccc3)c(-c3ccccc3)oc2c1 (stereo not drawn)
Rattus norvegicus [11]
  Decrease in SBP: 15%
Rattus norvegicus [3]
  Decrease in SBP: 34%
Rattus norvegicus [4]
  Decrease in SBP: 23%
Rattus norvegicus [5]
  Decrease in SBP: 30%
Rattus norvegicus [12]
  inhibition in vivo at 25 mg/kg: 32%
Rattus norvegicus [13]
  inhibition in vivo at 50 mg/kg: 24.6%

## Cc1oc2cc(OCC(O)CN(C)C(C)C)ccc2c(=O)c1-c1ccccc1 (stereo not drawn)
Rattus norvegicus [2]
  Decrease in SBP: inactive
Rattus norvegicus [7]
  Decrease in SBP: inactive
Rattus norvegicus [8]
  Decrease in SBP: inactive
Rattus norvegicus [9]
  Decrease in SBP: inactive
Rattus norvegicus [6]
  inhibition in vivo at 50 mg/kg: 19%

## CCCCCNCCCOc1ccc2c(=O)cc(-c3ccccc3)oc2c1
Rattus norvegicus [6]
  inhibition in vivo at 50 mg/kg: -9%

## CC(C)NCC(O)COc1ccc2c(=O)c(-c3ccccc3)c(C(C)C)oc2c1 (stereo not drawn)
Rattus norvegicus [11]
  Decrease in SBP: 18%
Rattus norvegicus [3]
  Decrease in SBP: 15%
Rattus norvegicus [4]
  Decrease in SBP: 20%
Rattus norvegicus [5]
  Decrease in SBP: 25%
Rattus norvegicus [6]
  inhibition in vivo at 50 mg/kg: 28%

## CC(C)(C)NCCCOc1ccc2c(=O)cc(-c3ccccc3)oc2c1
Rattus norvegicus [6]
  inhibition in vivo at 50 mg/kg: 34%

## Cc1oc2cc(OCC(O)CNC(C)C)ccc2c(=O)c1-c1ccccc1 (stereo not drawn)
Rattus norvegicus [2]
  Decrease in SBP: inactive
Rattus norvegicus [3]
  Decrease in SBP: 17%
Rattus norvegicus [4]
  Decrease in SBP: 12%
Rattus norvegicus [5]
  Decrease in SBP: 19%
Rattus norvegicus [6]
  inhibition in vivo at 50 mg/kg: 19%

## COc1c(-c2ccccc2)oc2cc(OCCCNC(C)C)ccc2c1=O
Rattus norvegicus [6]
  inhibition in vivo at 50 mg/kg: -2%

## CC(C)NCC(O)COc1ccc2c(=O)c(-c3ccccc3)c(C(F)(F)F)oc2c1 (stereo not drawn)
Rattus norvegicus [2]
  Decrease in SBP: inactive
Rattus norvegicus [3]
  Decrease in SBP: 20%
Rattus norvegicus [4]
  Decrease in SBP: 16%
Rattus norvegicus [5]
  Decrease in SBP: 16%
Rattus norvegicus [6]
  inhibition in vivo at 50 mg/kg: 28%

## O=c1cc(-c2ccccc2)oc2cc(OCCCNC3CCCC3)ccc12
Rattus norvegicus [6]
  inhibition in vivo at 50 mg/kg: 21%

## O=c1cc(-c2ccccc2)oc2cc(OCCCNC3CCCCCCC3)ccc12
Rattus norvegicus [6]
  inhibition in vivo at 50 mg/kg: 26%

## CC(C)NCC(O)COc1ccc2c(=O)c(-c3ccccc3)c(-c3ccco3)oc2c1 (stereo not drawn)
Rattus norvegicus [2]
  Decrease in SBP: inactive
Rattus norvegicus [7]
  Decrease in SBP: inactive
Rattus norvegicus [8]
  Decrease in SBP: inactive
Rattus norvegicus [5]
  Decrease in SBP: 15%
Rattus norvegicus [6]
  inhibition in vivo at 50 mg/kg: 19%

## CC(C)NCC(O)COc1ccc2c(=O)c(-c3ccccc3)c(Cc3ccccc3)oc2c1 (stereo not drawn)
Rattus norvegicus [2]
  Decrease in SBP: inactive
Rattus norvegicus [7]
  Decrease in SBP: inactive
Rattus norvegicus [8]
  Decrease in SBP: inactive
Rattus norvegicus [9]
  Decrease in SBP: inactive
Rattus norvegicus [6]
  inhibition in vivo at 50 mg/kg: -3.4%

## CCCNCCCOc1ccc2c(=O)cc(-c3ccccc3)oc2c1
Rattus norvegicus [6]
  inhibition in vivo at 50 mg/kg: 18%

## CCCNCC(O)COc1ccc2c(=O)c(-c3ccccc3)c(C(F)(F)F)oc2c1 (stereo not drawn)
Rattus norvegicus [2]
  Decrease in SBP: inactive
Rattus norvegicus [3]
  Decrease in SBP: 17%
Rattus norvegicus [4]
  Decrease in SBP: 11%
Rattus norvegicus [5]
  Decrease in SBP: 12%
Rattus norvegicus [6]
  inhibition in vivo at 50 mg/kg: 22%

## CC(C)NCC(O)COc1ccc2c(=O)cc(-c3ccccc3)oc2c1 (stereo not drawn)
Rattus norvegicus [11]
  Decrease in SBP: 12%
Rattus norvegicus [3]
  Decrease in SBP: 16%
Rattus norvegicus [4]
  Decrease in SBP: 18%
Rattus norvegicus [5]
  Decrease in SBP: 23%
Rattus norvegicus [13]
  inhibition in vivo at 50 mg/kg: 14.5%

## Cc1oc2cc(OCC(O)C[N+](C)(C)C(C)C)ccc2c(=O)c1-c1ccccc1.[I-] (stereo not drawn)
Rattus norvegicus [2]
  Decrease in SBP: inactive
Rattus norvegicus [7]
  Decrease in SBP: inactive
Rattus norvegicus [8]
  Decrease in SBP: inactive
Rattus norvegicus [5]
  Decrease in SBP: 0.1%
Rattus norvegicus [6]
  inhibition in vivo at 50 mg/kg: 36%

## CCCNCC(O)COc1cccc2c(=O)c(-c3ccccc3)coc12 (stereo not drawn)
Rattus norvegicus [14]
  Decrease in SBP: inactive

## CC(C)NCC(O)COc1ccc2c(=O)c(-c3ccccc3)c(C3CCCCC3)oc2c1 (stereo not drawn)
Rattus norvegicus [2]
  Decrease in SBP: inactive
Rattus norvegicus [7]
  Decrease in SBP: inactive
Rattus norvegicus [8]
  Decrease in SBP: inactive
Rattus norvegicus [9]
  Decrease in SBP: inactive
Rattus norvegicus [6]
  inhibition in vivo at 50 mg/kg: 24%

## CN(C)CCCOc1ccc2c(=O)cc(-c3ccccc3)oc2c1
Rattus norvegicus [6]
  inhibition in vivo at 50 mg/kg: 13%
